Active and inactive are the calls of the source. The calls are words filed in the database; no cut-off is given here.
Experiments:
VCaP [1] = test: Inhibition of AR mRNA level in human VCaP cells at 10 to 30 uM incubated for 24 hrs by qRT-PCR analysis; type: functional, cell-based
Outline: (§1)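 LNCaP, VCaP and 22Rv1 cells treated with DMSO or compounds for 24 h. AR-full and AR-V7 mRNA measured by qRT-PCR and normalised to GAPDH. Mean ± SD, n = 3, compared with DMSO by two-tailed t test.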

LNCaP [2] = test: Inhibition of AR protein expression in human LNCAP cells at 5 to 20 uM incubated for 24 hrs by Western blot analysis; type: functional, cell-based
Outline: (§2)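 LNCaP, VCaP and 22Rv1 cells grown in medium with 10% (v/v) FBS. Treated with compounds or DMSO for 24 h. AR-full and AR splice-variant protein then assessed by western blot.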

LNCaP [3] = test: Inhibition of AR mRNA level in human LNCAP cells at 5 to 20 uM incubated for 24 hrs by qRT-PCR analysis; type: functional, cell-based; outline: as §1
CWR22R [4] = test: Inhibition of AR splice variant 7 mutant gene expression in human 22Rv1 cells at 10 to 30 uM incubated for 24 hrs by qRT-PCR analysis; type: functional, cell-based; outline: as §1
LNCaP [5] = test: Inhibition of AR splice variant 7 mutant expression in human LNCAP cells at 5 to 20 uM incubated for 24 hrs by Western blot analysis analysis; type: functional, cell-based; outline: as §2
CWR22R [6] = test: Inhibition of AR splice variant 7 mutant expression in human 22Rv1 cells at 10 to 30 uM incubated for 24 hrs by Western blot analysis analysis; type: functional, cell-based; outline: as §2
VCaP [7] = test: Inhibition of AR splice variant 7 mutant gene expression in human VCaP cells at 10 to 30 uM incubated for 24 hrs by qRT-PCR analysis; type: functional, cell-based; outline: as §1
CWR22R [8] = test: Inhibition of AR mRNA level in human 22Rv1 cells at 10 to 30 uM incubated for 24 hrs by qRT-PCR analysis; type: functional, cell-based; outline: as §1
[9] = Half life in Sprague-Dawley rat 30 mg/kg, po measured up to 24 hrs by LC-MS/MS analysis; type: ADME, organism-based; details: in vivo
Outline: (§3)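 Rats dosed orally at 30 mg/kg, compound formulated in 10% DMA / 90% PEG200. Plasma levels followed over time to build concentration-time curves, from which T1/2, Tmax, Cmax and AUC were derived.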

LNCaP [10] = test: Inhibition of AR mRNA level in human LNCAP cells at 5 to 30 uM incubated for 24 hrs by qRT-PCR analysis; type: functional, cell-based; outline: as §1
CWR22R [11] = test: Inhibition of AR protein expression in human 22Rv1 cells at 10 to 40 uM incubated for 24 hrs by Western blot analysis; type: functional, cell-based; outline: as §2
LNCaP [12] = test: Inhibition of AR protein expression in human LNCAP cells at 5 to 30 uM incubated for 24 hrs by Western blot analysis; type: functional, cell-based; outline: as §2
LNCaP [13] = test: Induction of androgen receptor splice variant 7 mutant degradation in human LNCAP cells at 30 uM incubated upto 26 hrs in presence of bortezomib by Western blot analysis; type: functional, cell-based
[14] = AUC (0 to t) in Sprague-Dawley rat 30 mg/kg, po measured up to 24 hrs by LC-MS/MS analysis; type: ADME, organism-based; set-up: dose 30 mg/kg, time < 24 hr, route oral; details: in vivo; outline: as §3
CWR22R [15] = test: Inhibition of AR splice variant 7 mutant expression in human 22Rv1 cells at 10 to 40 uM incubated for 24 hrs by Western blot analysis analysis; type: functional, cell-based; outline: as §2
CWR22R [16] = test: Inhibition of AR mRNA level in human 22Rv1 cells at 10 to 40 uM incubated for 24 hrs by qRT-PCR analysis; type: functional, cell-based; outline: as §1
VCaP [17] = test: Antitumor activity against castration-resistant human VCaP cells xenografted in BALB/c mouse assessed as tumor growth inhibition at 60 mg/kg, po administered for 40 days; type: functional; details: 960 h, read-out: TGI
Outline: (§4)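 Castration-resistant VCaP xenografts grown in male BALB/c nude mice. Animals dosed once daily for 40 days alongside a vehicle group. Tumor volume tracked over time, with tumor weights taken at end. Reported as tumor growth inhibition, mean ± SEM, N = 8-9 per group.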

LNCaP [18] = test: Inhibition of AR splice variant 7 mutant expression in human LNCAP cells at 5 to 30 uM incubated for 24 hrs by Western blot analysis analysis; type: functional, cell-based; outline: as §2
CWR22R [19] = test: Inhibition of AR splice variant 7 mutant gene expression in human 22Rv1 cells at 10 to 40 uM incubated for 24 hrs by qRT-PCR analysis; type: functional, cell-based; outline: as §1
[20] = Toxicity in BALB/c mouse xenografted with castration-resistant human VCaP cells assessed as weight loss at 30 to 60 mg/kg, po administered for 40 days; type: organism-based; details: in vivo, 960 h
Outline: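 Castration-resistant VCaP xenografts in male BALB/c nude mice. Animals treated once daily for 40 days, with a vehicle group included.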

VCaP [21] = test: Antitumor activity against castration-resistant human VCaP cells xenografted in BALB/c mouse assessed as tumor growth inhibition at 30 mg/kg, po administered for 40 days; type: functional; details: 960 h, read-out: TGI; outline: as §4
VCaP [22] = test: Inhibition of AR mRNA level in human VCaP cells at 10 to 40 uM incubated for 24 hrs by qRT-PCR analysis; type: functional, cell-based; outline: as §1
VCaP [23] = test: Inhibition of AR splice variant 7 mutant expression in human VCaP cells at 10 to 40 uM incubated for 24 hrs by Western blot analysis analysis; type: functional, cell-based; outline: as §2

C[C@@H](Cn1ccc(-c2ccc(C#N)c(Cl)c2)n1)Nc1cccc2ncccc12
inhibition (VCaP [1]): Active | inhibition (LNCaP [2]): Active | inhibition (LNCaP [3]): Active | inhibition (CWR22R [4]): Active | inhibition (LNCaP [5]): Active | inhibition (CWR22R [6]): Active | inhibition (VCaP [7]): Active | inhibition (CWR22R [8]): Active

C[C@@H](Cn1ccc(-c2ccc(C#N)c(Cl)c2)n1)Nc1ncnc2nc[nH]c12
half-life [9]: 1.79 h | inhibition (LNCaP [10]): Active | inhibition (CWR22R [11]): Active | inhibition (LNCaP [12]): Active | Activity (LNCaP [13]): inactive | AUC(0-t) at 24 h [14]: 7280 ng·h/mL | inhibition (CWR22R [15]): Active | inhibition (CWR22R [16]): Active | inhibition in vivo at 60 mg/kg (VCaP [17]): 77.8% | inhibition (LNCaP [18]): Active | inhibition (CWR22R [19]): Active | Activity [20]: Non-Toxic | inhibition in vivo at 30 mg/kg (VCaP [21]): 64.7% | inhibition (VCaP [22]): Active | inhibition (VCaP [23]): Active

— ChEMBL document CHEMBL4359895, “Discovery and biological evaluation of darolutamide derivatives as inhibitors and down-regulators of wild-type AR and the mutants” (Eur J Med Chem, 2019)
